In brackets after ≈: the same amount, converted by molar mass. Activity calls are given as the source filed them. The rule behind the calls is not given here.
Tests used:
[1] = (§1) Cytotoxicity against african green monkey Vero cells after 72 hrs; format: cell-based, Chlorocebus sabaeus; conditions: chlorocebus sabaeus, Vero cells; read-out: MIC
[2] = tested on: Mycobacterium tuberculosis; assay: Antimycobacterial activity against Mycobacterium tuberculosis H37Rv expressing pFCA-luxAB after 10 days by low-oxygen recovery assay; format: functional; conditions: 240 h
How it was run: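 Low oxygen recovery assay (LORA): a luminescence-based read-out of activity against non-replicating Mtb under oxygen-deprived conditions. MIC averaged over two to three independent experiments.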

[3] = tested on: Mycobacterium tuberculosis; assay: Antimycobacterial activity against Mycobacterium tuberculosis H37Rv after […] by microplate alamar; format: functional
How it was run: (§2)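 Microplate Alamar blue assay (MABA) on Mtb H37Rv. MIC reported as the average of two to three independent experiments.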

Vero = assay: as §1; format: cell-based, Chlorocebus sabaeus; conditions: Chlorocebus sabaeus, Vero, 72 h
Escherichia coli = assay: Antimicrobial activity against Escherichia coli; format: functional
Staphylococcus aureus = assay: Antimicrobial activity against Staphylococcus aureus; format: functional
[4] = tested on: Mycolicibacterium smegmatis; assay: Antimicrobial activity against Mycobacterium smegmatis; format: functional
Candida albicans = assay: Antimicrobial activity against Candida albicans; format: functional
Toxoplasma gondii = assay: Antimicrobial activity against Toxoplasma gondii; format: functional, organism-based
[5] = tested on: Mycobacterium tuberculosis; assay: Antimycobacterial activity against Mycobacterium tuberculosis H37Rv; format: functional; how it was run: as §2

SMILES: NNC(=O)c1ccncc1 [ISONIAZID]
- MCC at 72 h [1]: > 128 µM
- MIC [2]: > 128 µM
- MIC [3]: 0.5 µM (≈ 0.0686 µg/mL)

SMILES: CCOC(=O)c1cc(-c2cccc(OCc3cccc(C)c3)c2)on1
- IC50 (Vero): > 128 µM
- MIC [2]: 14.9 µM (≈ 5.03 µg/mL)
- MIC [3]: 1.2 µM (≈ 0.405 µg/mL)

SMILES: CCOC(=O)c1cc(-c2cccc(O)c2)on1
- MIC [2]: 114 µM (≈ 26.6 µg/mL)
- MIC [3]: 7.3 µM (≈ 1.7 µg/mL)

SMILES: CCOC(=O)c1cc(-c2ccc(C(O)c3cccc(OC)c3)cc2)on1 (stereo not drawn)
- MIC [2]: 23.9 µM (≈ 8.45 µg/mL)
- MIC [3]: 2.8 µM (≈ 0.989 µg/mL)

SMILES: CCOC(=O)c1cc(-c2cccc(OCc3cccc(C(F)(F)F)c3)c2)on1
- MIC (Escherichia coli): > 100 µM
- MIC (Staphylococcus aureus): > 100 µM
- MIC [4]: > 100 µM
- IC50 (Vero): > 128 µM
- MIC [2]: 8 µM (≈ 3.13 µg/mL)
- MIC [3]: 0.6 µM (≈ 0.235 µg/mL)
- MIC (Candida albicans): > 100 µM
- Activity (Toxoplasma gondii): inactive

SMILES: CCOC(=O)c1cc(-c2cccc(NCc3cccc(C(F)(F)F)c3)c2)on1
- IC50 (Vero): > 128 µM
- MIC [2]: 15.3 µM (≈ 5.97 µg/mL)
- MIC [3]: 1.1 µM (≈ 0.429 µg/mL)

SMILES: CCOC(=O)c1cc(-c2cccc(Oc3cc(C(F)(F)F)nc4ccccc34)c2)on1
- MIC [5]: 0.95 µM (≈ 0.407 µg/mL)

SMILES: CCOC(=O)c1cc(-c2cccc(OCc3cccc(F)c3)c2)on1
- IC50 (Vero): > 128 µM
- MIC [2]: 18.9 µM (≈ 6.45 µg/mL)
- MIC [3]: 0.8 µM (≈ 0.273 µg/mL)

SMILES: CCOC(=O)c1cc(-c2cccc(OCc3cc(F)ccc3Cl)c2)on1
- MIC [2]: 15.1 µM (≈ 5.67 µg/mL)
- MIC [3]: 0.9 µM (≈ 0.338 µg/mL)

SMILES: CCOC(=O)c1cc(-c2cccc(OCc3cccc(C(=O)N4CCOCC4)c3)c2)on1
- IC50 (Vero): > 128 µM
- MIC [2]: > 128 µM
- MIC [3]: > 128 µM

SMILES: CCOC(=O)c1cc(-c2cccc(OCc3cccc(OC(F)(F)F)c3)c2)on1
- IC50 (Vero): 101 µM
- MIC [2]: 13.1 µM (≈ 5.34 µg/mL)
- MIC [3]: 0.7 µM (≈ 0.285 µg/mL)

SMILES: CCOC(=O)c1cc(-c2cccc(OCc3cccc(OC)c3)c2)on1
- IC50 (Vero): > 128 µM
- MIC [2]: 26.7 µM (≈ 9.44 µg/mL)
- MIC [3]: 2.1 µM (≈ 0.742 µg/mL)

SMILES: CCOC(=O)c1cc(-c2cccc(OCc3ccccc3C(F)(F)F)c2)on1
- IC50 (Vero): > 128 µM
- MIC [2]: 34.8 µM (≈ 13.6 µg/mL)
- MIC [3]: 1.5 µM (≈ 0.587 µg/mL)

SMILES: CCOC(=O)c1cc(-c2cccc(Oc3cccc(C(F)(F)F)c3)c2)on1
- IC50 (Vero): > 128 µM
- MIC [2]: 10.5 µM (≈ 3.96 µg/mL)
- MIC [3]: 1 µM (≈ 0.377 µg/mL)

SMILES: CCOC(=O)c1cc(-c2cccc(OCc3c(F)cccc3F)c2)on1
- IC50 (Vero): > 128 µM
- MIC [2]: 12.8 µM (≈ 4.6 µg/mL)
- MIC [3]: 1.2 µM (≈ 0.431 µg/mL)

SMILES: CCOC(=O)c1cc(-c2cccc(OCc3cccc(C(F)(F)F)c3F)c2)on1
- IC50 (Vero): > 128 µM
- MIC [2]: 7 µM (≈ 2.87 µg/mL)
- MIC [3]: 0.6 µM (≈ 0.246 µg/mL)

SMILES: CCOC(=O)c1cc(-c2cccc(OCc3cccc(Br)c3)c2)on1
- IC50 (Vero): > 128 µM
- MIC [2]: 12.7 µM (≈ 5.11 µg/mL)
- MIC [3]: 0.8 µM (≈ 0.322 µg/mL)

SMILES: CCOC(=O)c1cc(-c2cccc(OCc3ccccc3[N+](=O)[O-])c2)on1
- IC50 (Vero): > 128 µM
- MIC [2]: 25.8 µM (≈ 9.5 µg/mL)
- MIC [3]: 1.5 µM (≈ 0.553 µg/mL)

SMILES: CCOC(=O)c1cc(-c2cccc(OCc3cc(F)ccc3F)c2)on1
- IC50 (Vero): > 128 µM
- MIC [2]: 23.7 µM (≈ 8.52 µg/mL)
- MIC [3]: 0.9 µM (≈ 0.323 µg/mL)

SMILES: CCOC(=O)c1cc(-c2cccc(OCc3cc(F)cc(F)c3)c2)on1
- IC50 (Vero): > 128 µM
- MIC [2]: 16.6 µM (≈ 5.96 µg/mL)
- MIC [3]: 4.4 µM (≈ 1.58 µg/mL)

SMILES: CCOC(=O)c1cc(-c2cccc(OCC(=O)N3CCOCC3)c2)on1
- MIC [2]: 48.9 µM (≈ 17.6 µg/mL)
- MIC [3]: 13.8 µM (≈ 4.97 µg/mL)

SMILES: CCOC(=O)c1cc(COc2cc(C(F)(F)F)nc3c(C(F)(F)F)cccc23)on1
- MIC [5]: 0.9 µM (≈ 0.391 µg/mL)

SMILES: CCOC(=O)c1cc(-c2cccc(OCc3c(F)ccc(F)c3F)c2)on1
- MIC [2]: 10.9 µM (≈ 4.11 µg/mL)
- MIC [3]: 1 µM (≈ 0.377 µg/mL)

SMILES: CCOC(=O)c1cc(-c2cccc(OCc3cccc(N)c3)c2)on1
- IC50 (Vero): > 128 µM
- MIC [2]: 25.8 µM (≈ 8.73 µg/mL)
- MIC [3]: 1.5 µM (≈ 0.508 µg/mL)

SMILES: CCOC(=O)c1cc(-c2ccccc2NC(=O)c2ccccc2)on1
- MIC [2]: > 128 µM
- MIC [3]: > 128 µM

SMILES: CCOC(=O)c1cc(-c2cccc(OCc3ccc(F)c(F)c3)c2)on1
- IC50 (Vero): > 128 µM
- MIC [2]: 19.2 µM (≈ 6.9 µg/mL)
- MIC [3]: 0.6 µM (≈ 0.216 µg/mL)

SMILES: CCOC(=O)c1cc(-c2cccc(NC(=O)c3cccc(C(F)(F)F)c3)c2)on1
- IC50 (Vero): > 128 µM
- MIC [2]: 28.3 µM (≈ 11.4 µg/mL)
- MIC [3]: 1.4 µM (≈ 0.566 µg/mL)

SMILES: CCOC(=O)c1cc(-c2cccc(OCc3ccc(F)c(F)c3F)c2)on1
- IC50 (Vero): > 128 µM
- MIC [2]: 12.6 µM (≈ 4.75 µg/mL)
- MIC [3]: 0.9 µM (≈ 0.34 µg/mL)

SMILES: CCOC(=O)c1cc(-c2cccc(OCc3ccccc3)c2)on1
- IC50 (Vero): > 128 µM
- MIC [2]: 41.5 µM (≈ 13.4 µg/mL)
- MIC [3]: 1.2 µM (≈ 0.388 µg/mL)

SMILES: OC(c1cc(C(F)(F)F)nc2c(C(F)(F)F)cccc12)C1CCCCN1 (stereo not drawn) [MEFLOQUINE]
- MIC [5]: 13 µM (≈ 4.92 µg/mL)

SMILES: CCOC(=O)c1cc(-c2cccc(OCc3ccc(C(F)(F)F)cc3)c2)on1
- IC50 (Vero): > 128 µM
- MIC [2]: 11.8 µM (≈ 4.62 µg/mL)
- MIC [3]: 0.4 µM (≈ 0.157 µg/mL)

SMILES: CCOC(=O)c1cc(-c2cccc(OCc3cccc(C#N)c3)c2)on1
- IC50 (Vero): > 128 µM
- MIC [2]: 26.5 µM (≈ 9.23 µg/mL)
- MIC [3]: 0.6 µM (≈ 0.209 µg/mL)

SMILES: CO[C@H]1/C=C/O[C@@]2(C)Oc3c(C)c(O)c4c(O)c(c(/C=N/N5CCN(C)CC5)c(O)c4c3C2=O)NC(=O)/C(C)=C\C=C\[C@H](C)[C@H](O)[C@@H](C)[C@@H](O)[C@@H](C)[C@H](OC(C)=O)[C@@H]1C [RIFAMPIN]
- MIC [2]: 1.9 µM (≈ 1.56 µg/mL)
- MIC [3]: 0.1 µM (≈ 0.0823 µg/mL)

SMILES: CCOC(=O)c1cc(-c2cccc(OCc3ccc(F)cc3)c2)on1
- MIC [2]: 24 µM (≈ 8.19 µg/mL)
- MIC [3]: 1.8 µM (≈ 0.614 µg/mL)

SMILES: CCOC(=O)c1cc(/C=C/c2cccc(C(F)(F)F)c2)on1
- MIC [5]: 0.73 µM (≈ 0.227 µg/mL)

SMILES: CCOC(=O)c1cc(-c2cccc(OCc3cccc(F)c3F)c2)on1
- IC50 (Vero): > 128 µM
- MIC [2]: 26.8 µM (≈ 9.63 µg/mL)
- MIC [3]: 1.6 µM (≈ 0.575 µg/mL)

SMILES: CCOC(=O)c1cc(-c2cccc(OCc3cccc(Cl)c3)c2)on1
- IC50 (Vero): > 128 µM
- MIC [2]: 10.8 µM (≈ 3.86 µg/mL)
- MIC [3]: 1 µM (≈ 0.358 µg/mL)

SMILES: CCOC(=O)c1ccc(COc2cccc(-c3cc(C(=O)OCC)no3)c2)cc1
- IC50 (Vero): > 128 µM
- MIC [2]: 32.7 µM (≈ 12.9 µg/mL)
- MIC [3]: 0.4 µM (≈ 0.158 µg/mL)

SMILES: CCOC(=O)c1cc(-c2cccc(OCc3ccc(Cl)c(Cl)c3)c2)on1
- MIC [2]: 10.6 µM (≈ 4.16 µg/mL)
- MIC [3]: 2.7 µM (≈ 1.06 µg/mL)

SMILES: CCOC(=O)c1cc(-c2cccc(OCc3ccccc3F)c2)on1
- MIC [2]: 19.1 µM (≈ 6.52 µg/mL)
- MIC [3]: 1.1 µM (≈ 0.375 µg/mL)

SMILES: O=[N+]([O-])c1cn2c(n1)OC[C@@H](OCc1ccc(OC(F)(F)F)cc1)C2 [PRETOMANID]
- MIC [2]: 3.8 µM (≈ 1.37 µg/mL)
- MIC [3]: 0.3 µM (≈ 0.108 µg/mL)

SMILES: CCOC(=O)c1cc(-c2cccc(OCc3cccc([N+](=O)[O-])c3)c2)on1
- IC50 (Vero): > 128 µM
- MIC [2]: 8.7 µM (≈ 3.2 µg/mL)
- MIC [3]: 0.6 µM (≈ 0.221 µg/mL)

SMILES: CCOC(=O)c1cc(-c2cccc(OCc3ccc(F)c(F)c3)c2)[nH]n1
- MIC [2]: > 128 µM
- MIC [3]: 32 µM (≈ 11.5 µg/mL)

SMILES: CCOC(=O)c1cc(-c2cccc(OCc3ccc(F)cc3F)c2)on1
- IC50 (Vero): > 128 µM
- MIC [2]: 15.7 µM (≈ 5.64 µg/mL)
- MIC [3]: 1 µM (≈ 0.359 µg/mL)

SMILES: CCOC(=O)c1cc(-c2ccc(NCc3cccc(C(F)(F)F)c3)cc2)on1
- IC50 (Vero): > 128 µM
- MIC [2]: 6.3 µM (≈ 2.46 µg/mL)
- MIC [3]: 0.6 µM (≈ 0.234 µg/mL)

SMILES: CCOC(=O)c1cc(-c2cccc(OCc3ccccc3Cl)c2)on1
- IC50 (Vero): > 128 µM
- MIC [2]: 10.1 µM (≈ 3.61 µg/mL)
- MIC [3]: 0.9 µM (≈ 0.322 µg/mL)

— ChEMBL document CHEMBL1156795, “Rational design of 5-phenyl-3-isoxazolecarboxylic acid ethyl esters as growth inhibitors of Mycobacterium tuberculosis. a potent and selective series for further drug development” (J Med Chem, 2010)
